Screening data as filed in PubChem BioAssay.
In the library only some 3.3% were active in any assay of this set; here they are far more common.
NFkB transloc inh = blocks IL-1B driven NFkB nuclear translocation in HUVEC cells | HUVEC IL-1B NFkB p65 nuclear translocation imaging | inhibition, % at 2 µM | 0.43% of 94,000 active;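 active = inhibition above about 30% together with a positive call from visual inspection of the well image, limit read from the data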;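 also: nuclear over cytoplasmic p65 intensity ratio measured by imaging; 0% = IL-1B stimulated DMSO wells and 100% = unstimulated DMSO wells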
IL1B NFkB pot = enhances IL-1B driven NFkB nuclear translocation. HUVEC IL-1B NFkB p65 nuclear translocation imaging. activation, % at 2 µM. 0.3% of 94,000 active. AID 819;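 active = activation above 40%, about the mean plus 3 SD, also judged a hit on visual image review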;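 also: percent activation is computed from the nuclear over cytoplasmic p65 intensity ratio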
FAK inh = inhibitors of human focal adhesion kinase; Q05397; biochemical FAK kinase activity assay; inhibition, %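 (tested at 7 µM)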; 0.84% of 97,000 active; AID 727; in the data active = inhibition above about 19%;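 also: 0% = DMSO and 100% = reference compound high control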
IL1B cytotox = HUVEC cytotoxicity counter-screen, IL-1B stimulated | HUVEC cell count loss, Hoechst imaging | cell count reduction, % at 2 µM | 0.41% of 94,000 active | AID 845;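 active = cell count reduction more than 3 SD above the screen-wide mean, cut at about 70% in these data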;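 also: normalized per plate to untreated control cells as the no-loss baseline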
Rev-RRE block = disrupts HIV-1 Rev binding to RRE RNA; inhibition, % at 8 µM; Rev peptide-RRE RNA binding, FRET; P05866; 0.79% of 97,000 active;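 active = inhibition above the screen-wide mean plus 3 SD, cut at about 35% in these data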;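 also: 0% = median DMSO wells and 100% = median Neomycin B control wells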
Target sequence (P05866 whole entry, looked up): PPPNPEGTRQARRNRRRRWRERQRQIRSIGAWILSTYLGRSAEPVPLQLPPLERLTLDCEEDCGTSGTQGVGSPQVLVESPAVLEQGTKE
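Probe or stimulus: fluorescein-Rev peptide as binding partner; assay system: Cy5-tagged RRE RNA duplex with fluorescein-tagged Rev peptide; timing: 5 min compound–RNA preincubation, then 15 min with peptide, 25 °C; medium: HEPES pH 7.5 buffer with KCl, MgCl2, NaCl and EDTA; signal: fluorescein-to-Cy5 FRET, 480 nm excitation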
Measles CPE = protection of cells from measles virus; Measles virus-infected cells, CPE protection, absorbance; protection (pct of control), % at 4 µM; 1.5% of 140,000 active; AID 841; in the data active = protection mostly above about 24%, no sharp cut-off; inactive = mostly below about 26%
Numbers without * were called inactive; [ ] = remark or other dose.

For Cc1ccc2nc(Cc3ccc(N)cc3)[nH]c2c1 the results were NFkB transloc inh 1, IL1B NFkB pot -1, FAK inh 4, IL1B cytotox 20, Rev-RRE block 6 and Measles CPE 8.
For CC(Sc1nnc(Cn2c(=O)sc3ccccc32)n1C)c1ccccc1 (stereo not given) the results were Measles CPE 51*.
Cc1ccc(C(=O)Oc2ccccc2N2C(=O)C3C4CCC(C4)C3C2=O)cc1 (stereo not given) was read as Measles CPE 4.
COc1ccc(-c2nnc3ccc(SCC(=O)Nc4nc5ccc(C)cc5s4)nn23)cc1OC was read as Measles CPE 28*.
CCOC(=O)C1=C(CSc2nc(-c3ccccc3)ccc2C#N)OC(N)=C(C#N)C1c1ccc(OC)cc1 (stereo not given) was read as NFkB transloc inh 1, IL1B NFkB pot -1, FAK inh -3, IL1B cytotox -6, Rev-RRE block 44* and Measles CPE 4.
For CC(C)(C#CCN1CCCCC1)OCCOC(c1ccccc1)c1ccccc1 the results were Measles CPE 6.
`O=C(CSc1nc2ccccc2o1)Nc1ccccc1N1CCOCC1` gave NFkB transloc inh -3, IL1B NFkB pot 3, FAK inh -1, IL1B cytotox -9, Rev-RRE block 4 and Measles CPE 48*.
NC(=S)Nc1cccc2cccnc12 was read as NFkB transloc inh -8, IL1B NFkB pot 8, FAK inh 7, IL1B cytotox 20, Rev-RRE block 9 and Measles CPE 12.
O=c1c2c3c(sc2nc2sc(C4CC4)nn12)CCCC3 was read as NFkB transloc inh 88*, IL1B NFkB pot -88, FAK inh 0, IL1B cytotox 78*, Rev-RRE block 1 and Measles CPE 4.
For O=C(NNC(=O)c1cccs1)c1ccc(S(=O)(=O)N2CCCCC2)cc1 the results were Measles CPE 26*.
Screening COc1ccc(CCNC(=O)c2c(C)noc2C)cc1 returned NFkB transloc inh 5, IL1B NFkB pot -5, FAK inh -2, IL1B cytotox 0, Rev-RRE block 9 and Measles CPE 12.
`Nc1nnnn1/N=C/c1ccc(O)cc1` gave NFkB transloc inh -3, IL1B NFkB pot 3, FAK inh 0, IL1B cytotox 0, Rev-RRE block 3 and Measles CPE 50*.
O=C(NC1CCCCC1)c1ccc(COCC(F)(F)F)o1 was read as NFkB transloc inh 4, IL1B NFkB pot -4, FAK inh -5, IL1B cytotox -14, Rev-RRE block 0 and Measles CPE 21.
O=C(Oc1ccc2c(c1)O/C(=C\c1ccncc1)C2=O)c1ccccc1 was read as Measles CPE 40*.
`COc1ccc(OC)c2c1C(=O)c1ccccc1C2=O` gave NFkB transloc inh -21, IL1B NFkB pot 21, FAK inh 1, IL1B cytotox -82, Rev-RRE block 75*[fluorescence artefact?] and Measles CPE 15.
For COc1cc(-c2nnc(-c3ccncc3)o2)ccc1OCc1ccccc1 the results were NFkB transloc inh -5, IL1B NFkB pot 5, FAK inh -5, IL1B cytotox -26, Rev-RRE block 8 and Measles CPE 91*.
For Cc1cc(C)cc(OC(=O)CCN2C(=O)c3ccccc3C2=O)c1 the results were NFkB transloc inh -5, IL1B NFkB pot 5, FAK inh 3, IL1B cytotox -28, Rev-RRE block 6 and Measles CPE 7.
O=C(O)c1ccc(C(=O)O)c(C(=O)c2ccccc2)c1 was read as NFkB transloc inh 19, IL1B NFkB pot -19, FAK inh -1, IL1B cytotox 80*, Rev-RRE block 13 and Measles CPE 7.
Screening N#CC1(C#N)C(C(N)=O)C1c1ccccc1 (stereo not given) returned Measles CPE 9.
`CCCNc1nc2c(c(=O)n(C)c(=O)n2C)n1CCc1ccccc1` gave NFkB transloc inh 100*, IL1B NFkB pot -100, FAK inh 3, IL1B cytotox -31, Rev-RRE block 4 and Measles CPE 2.
